From paper PMC11294631 (Nature Communications, 2024)
Read-outs that look alike come from different tables or passages of the source.

Key:
SNAP-mGluR3 [1] = biological target: T1, SNAP-mGluR3 (Rattus norvegicus, UniProt P31422); experiment: GIRK current, whole-cell patch clamp; format: cell-based; settings: GIRK1-F137S co-expressed
SNAP-mGluR3 [2] = biological target: T1, SNAP-mGluR3; experiment: GIRK current, whole-cell patch clamp; format: cell-based
Procedure, shortened: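 Cells grown in DMEM with 10% FBS at 37 °C/5% CO2, seeded on poly-L-lysine-coated glass coverslips, and co-transfected (Lipofectamine 2000) with receptor, GIRK1-F137S homotetramer and tdTomato. Medium was switched at 6 h to 5 µM LY341495. Whole-cell voltage clamp at −60 mV 24–36 h post-transfection. Log EC50 of point mutants versus WT compared by extra sum-of-squares F-test.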

T1 sequence (P31422 23-879): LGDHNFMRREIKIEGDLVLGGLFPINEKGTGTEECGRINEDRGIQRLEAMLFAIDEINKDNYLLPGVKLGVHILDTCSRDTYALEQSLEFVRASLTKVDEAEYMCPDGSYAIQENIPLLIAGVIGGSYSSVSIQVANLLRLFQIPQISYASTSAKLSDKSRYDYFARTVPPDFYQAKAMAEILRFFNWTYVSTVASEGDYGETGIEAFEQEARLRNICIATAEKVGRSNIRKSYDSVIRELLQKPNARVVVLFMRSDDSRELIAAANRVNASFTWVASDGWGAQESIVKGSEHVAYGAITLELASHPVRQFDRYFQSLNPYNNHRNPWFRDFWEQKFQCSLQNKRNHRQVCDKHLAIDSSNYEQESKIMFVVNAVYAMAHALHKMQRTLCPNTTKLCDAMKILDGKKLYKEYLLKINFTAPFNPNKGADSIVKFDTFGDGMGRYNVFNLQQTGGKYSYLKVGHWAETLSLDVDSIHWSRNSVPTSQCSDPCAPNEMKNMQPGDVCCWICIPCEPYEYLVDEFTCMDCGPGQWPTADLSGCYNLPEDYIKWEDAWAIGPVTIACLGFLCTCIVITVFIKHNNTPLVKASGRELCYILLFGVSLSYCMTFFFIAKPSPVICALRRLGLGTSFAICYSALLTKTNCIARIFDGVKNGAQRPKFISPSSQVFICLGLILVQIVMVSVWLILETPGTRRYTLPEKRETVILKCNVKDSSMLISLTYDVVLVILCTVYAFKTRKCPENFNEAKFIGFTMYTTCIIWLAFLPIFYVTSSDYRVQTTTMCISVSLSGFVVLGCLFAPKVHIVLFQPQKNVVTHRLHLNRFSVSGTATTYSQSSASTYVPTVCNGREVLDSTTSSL

Compound | EC50 (SNAP-mGluR3 [1]; orthosteric agonist) | further results
N[C@H](C(=O)O)C1[C@@H](C(=O)O)[C@@H]1C(=O)O (stereo partly shown) [DCG-IV] |  | EC50 (SNAP-mGluR3 [1]; orthosteric partial agonist): All three agonists produced dose-dependent, reversible GIRK currents
N[C@@]1(C(=O)O)CO[C@H]2[C@H](C(=O)O)[C@H]21 [LY379268] | All three agonists produced dose-dependent, reversible GIRK currents | 
COc1ccc(C(=O)O)cc1OC[C@H](C)COc1ccc(C(=O)CC(C)(C)C)c(O)c1C [VU6023326, (R)−3-(3-(4-(3,3-dimethylbutanoyl)−3-hydroxy-2-methylphenoxy)−2-methyl-propoxy)−4-methoxybenzoic acid] |  | EC50 (SNAP-mGluR3 [2]): 7.94 nM
N[C@@H](CCC(=O)O)C(=O)O [glutamate] | All three agonists produced dose-dependent, reversible GIRK currents | 
